# ChEMBL document CHEMBL4138245, “Design and synthesis of novel quinacrine-[1,3]-thiazinan-4-one hybrids for their anti-breast cancer activity” (Eur J Med Chem, 2018)
# Activity calls are given as the source filed them. No cut-off for these calls is given here.
# How the values were obtained:
# MDA-MB-231 [1] = test: Antiproliferative activity against human MDA-MB-231 cells after 48 hrs by SRB assay; type: functional, cell-based; conditions: MDA-MB-231, 48 h
# Method in brief: (§1)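 SRB assay: 5,000-10,000 cells/well plated, 24 h at 37 °C/5% CO2 before drug; seven concentrations from 100 μM down (two- to ten-fold serial dilutions, DMSO ≤0.1% final) for 48 h; TCA fixation (10% final, 60 min, 4 °C), 0.4% SRB in 1% acetic acid, solubilized in 10 mM Tris base, absorbance 515-564 nm; growth = (Ti−Tz)/(C−Tz)×100; IC50 from sigmoidal variable-slope fit; triplicates, ≥2 independent experiments.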
# MCF7 [2] = test: Antiproliferative activity against human MCF7 cells after 48 hrs by SRB assay; type: functional, cell-based; conditions: MCF7, 48 h; method in brief: as §1
# 184B5 [3] = test: Antiproliferative activity against human 184B5 cells after 48 hrs by SRB assay; type: cell-based; conditions: 184B5, 48 h; method in brief: as §1
# MCF7 [4] = test: Anticlonogenic activity against human MCF7 cells at 0.39 to 1.5 uM after 12 hrs by crystal violet staining based assay; type: functional, cell-based
# Method in brief: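 Clonogenic assay: 1000 cells/well seeded, treated after overnight attachment for 12 h, then medium replaced and cells grown until control colonies were large enough; colonies stained with crystal violet.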
# MCF7 [5] = test: Antiproliferative activity against human MCF7 cells assessed as compound concentration required to show complete inhibition of cell viability up to 96 hrs by SRB assay; type: functional
# BT-474 = test: Antiproliferative activity against human BT474 cells assessed as compound concentration required to show complete inhibition of cell viability up to 96 hrs by SRB assay; type: functional
# CAMA-1 = test: Antiproliferative activity against human CAMA1 cells assessed as compound concentration required to show complete inhibition of cell viability up to 96 hrs by SRB assay; type: functional
# MDA-MB-453 = test: Antiproliferative activity against human MDA-MB-453 cells assessed as compound concentration required to show complete inhibition of cell viability up to 96 hrs by SRB assay; type: functional
# A549 = test: Antiproliferative activity against human A549 cells assessed as compound concentration required to show complete inhibition of cell viability up to 96 hrs by SRB assay; type: functional
# NCI-H1975 = test: Antiproliferative activity against human NCI-H1975 cells assessed as compound concentration required to show complete inhibition of cell viability up to 96 hrs by SRB assay; type: functional
# MCF-10A = test: Antiproliferative activity against human MCF10A cells assessed as compound concentration required to show complete inhibition of cell viability up to 96 hrs by SRB assay; type: cell-based
# 184B5 [6] = test: Antiproliferative activity against human 184B5 cells at 1 to 2 uM up to 96 hrs by SRB assay; type: cell-based; conditions: 184b5, 96 h
# MCF7 [7] = test: Cell cycle arrest in human MCF7 cells assessed as accumulation at sub-G1 phase at 2 uM after 48 hrs by propidium iodide staining based flow cytometry; type: functional
# Method in brief: (§2)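 MCF7, MDA-MB231 and non-cancer 184B5 breast cells exposed to 2 μM for 48 h, then cell-cycle analysis by flow cytometry; duplicates, repeated three times.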
# MDA-MB-231 [8] = test: Cell cycle arrest in human MDA-MB-231 cells assessed as accumulation at S phase at 2 uM after 48 hrs by propidium iodide staining based flow cytometry; type: functional; method in brief: as §2
# MCF7 [9] = test: Cell cycle arrest in human MCF7 cells assessed as DNA content at 2 uM after 12 hrs by BrdU incorporation assay (reference value: 20.7%); type: functional
# MDA-MB-231 [10] = test: Inhibition of DNA replication in human MDA-MB-231 cells assessed as EdU incorporation at 2 uM pretreated for 48 hrs followed by EdU addition at final 45 mins of 48 hrs incubation time (reference value: 45 to 63%); type: functional; design: scale not given: the % may be the effect or the level left
# 184B5 [11] = test: Inhibition of DNA replication in human 184B5 cells assessed as EdU incorporation at 2 uM pretreated for 48 hrs followed by EdU addition at final 45 mins of 48 hrs incubation time (reference value: 55%); type: cell-based; design: scale not given: the % may be the effect or the level left; conditions: 184b5, 48 h
# MCF7 [12] = test: Downregulation of Cyclin-B protein expression in human MCF7 cells at 2 uM after 24 to 72 hrs by Western blot method; type: functional, cell-based
# MCF7 [13] = test: Downregulation of Cyclin-A protein expression in human MCF7 cells at 2 uM after 24 to 72 hrs by Western blot method; type: functional, cell-based
# MCF7 [14] = test: Induction of DNA damage in human MCF7 cells assessed as increase in gammaH2Ax level at 2 uM after 24 to 48 hrs by Western blot method; type: functional, cell-based
# [15] = biological target: Serine/threonine-protein kinase Chk2 (Homo sapiens) (UniProt O96017); test: Induction of CHK2 phosphorylation at T68 residue in human MCF7 cells at 2 uM after 12 to 48 hrs by Western blot method; type: cell-based
# Sequence of Serine/threonine-protein kinase Chk2 (Homo sapiens) (O96017 whole entry): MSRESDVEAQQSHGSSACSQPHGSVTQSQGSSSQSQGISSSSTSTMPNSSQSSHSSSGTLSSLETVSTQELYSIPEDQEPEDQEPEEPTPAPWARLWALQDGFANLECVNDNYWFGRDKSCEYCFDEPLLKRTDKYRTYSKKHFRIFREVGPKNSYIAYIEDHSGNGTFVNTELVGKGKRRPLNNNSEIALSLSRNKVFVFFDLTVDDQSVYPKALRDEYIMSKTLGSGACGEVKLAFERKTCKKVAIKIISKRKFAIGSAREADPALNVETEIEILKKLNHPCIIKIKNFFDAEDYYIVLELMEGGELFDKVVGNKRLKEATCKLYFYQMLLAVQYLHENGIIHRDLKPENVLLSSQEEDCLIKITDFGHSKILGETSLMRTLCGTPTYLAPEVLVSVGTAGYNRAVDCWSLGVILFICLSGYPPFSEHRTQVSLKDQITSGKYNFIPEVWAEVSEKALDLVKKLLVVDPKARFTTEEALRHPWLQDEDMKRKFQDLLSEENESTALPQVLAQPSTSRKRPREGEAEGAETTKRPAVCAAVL
# [16] = biological target: Serine/threonine-protein kinase mTOR (Homo sapiens) (UniProt P42345); test: Inhibition of mTOR pathway in human MCF7 cells assessed as reduction in S6K phosphorylation at Thr389 residue at 2 uM after 6 hrs by Western blot method; type: cell-based
# [17] = biological target: Serine/threonine-protein kinase mTOR (Homo sapiens) (UniProt P42345); test: Inhibition of mTOR pathway in human MCF7 cells assessed as reduction in S6K phosphorylation at Thr389 residue at 2 uM after 24 hrs by Western blot method; type: cell-based
# [18] = biological target: Serine/threonine-protein kinase mTOR (Homo sapiens) (UniProt P42345); test: Inhibition of mTOR pathway in human MCF7 cells assessed as reduction in 4EBP1 phosphorylation at Thr37/Thr46 residues at 2 uM after 6 hrs by Western blot method; type: cell-based
# [19] = Selectivity index, ratio of compound concentration for cell killing activity in human MCF10A cells to compound concentration for cell killing activity in human BT474 cells; type: toxicity, cell-based; conditions: MCF10A cells versus BT474 cells, read-out: Selectivity Index
# [20] = Selectivity index, ratio of compound concentration for cell killing activity in human MCF10A cells to compound concentration for cell killing activity in human MDA-MB-453 cells; type: toxicity, cell-based; conditions: MCF10A cells versus MDA-MB-453 cells, read-out: Selectivity Index
# [21] = Selectivity index, ratio of compound concentration for cell killing activity in human MCF10A cells to compound concentration for cell killing activity in human MDA-MB-231 cells; type: toxicity, cell-based; conditions: MCF10A cells versus MDA-MB-231 cells, read-out: Selectivity Index
# [22] = Selectivity index, ratio of compound concentration for cell killing activity in human MCF10A cells to compound concentration for cell killing activity in human PC3 cells; type: toxicity, cell-based; conditions: MCF10A cells versus PC3 cells, read-out: Selectivity Index
# [23] = Selectivity index, ratio of compound concentration for cell killing activity in human 184B5 cells to compound concentration for cell killing activity in human MDA-MB-453 cells; type: toxicity, cell-based; conditions: 184B5 cells versus MDA-MB-453 cells, read-out: Selectivity Index
# [24] = Selectivity index, ratio of compound concentration for cell killing activity in human 184B5 cells to compound concentration for cell killing activity in human MDA-MB-468 cells; type: toxicity, cell-based; conditions: 184B5 cells versus MDA-MB-468 cells, read-out: Selectivity Index
# [25] = Selectivity index, ratio of compound concentration for cell killing activity in human 184B5 cells to compound concentration for cell killing activity in human LNCAP cells; type: toxicity, cell-based; conditions: 184B5 cells versus LNCAP cells, read-out: Selectivity Index
smiles,measurement,setting,value
COc1ccc2nc3cc(Cl)ccc3c(NCCCN3C(=O)CCSC3c3cccs3)c2c1 (stereo unspecified),IC50,MDA-MB-231 [1],2800 nM
same,IC50,MCF7 [2],690 nM
same,IC50,184B5 [3],4960 nM
same,Activity,MCF7 [4],Active
same,Activity,MCF7 [5],1 µM
same,Activity,BT-474,1 µM
same,Activity,CAMA-1,2 µM
same,Activity,MDA-MB-453,2 µM
same,Activity,A549,2 µM
same,Activity,NCI-H1975,2 µM
same,Activity,MCF-10A,> 6 µM
same,Activity,184B5 [6],Non-Toxic
same,Activity,MCF7 [7],Active
same,Activity,MDA-MB-231 [8],Active
same,Activity,MCF7 [9],8.7%
same,Activity,MDA-MB-231 [10],10%
same,Activity,184B5 [11],52%
same,Activity,MCF7 [12],Active
same,Activity,MCF7 [13],Active
same,Activity,MCF7 [14],inactive
same,Activity,[15],inactive
same,inhibition,[16],inactive
same,inhibition,[17],Active
same,inhibition,[18],Active
same,selectivity ratio,[19],3 to 6
same,selectivity ratio,[20],3 to 6
same,selectivity ratio,[21],3 to 6
same,selectivity ratio,[22],3 to 6
same,selectivity ratio,[23],3 to 6
same,selectivity ratio,[24],3 to 6
same,selectivity ratio,[25],3 to 6
